# Measurements pooled from the literature.
# FGFR3: Fibroblast growth factor receptor 3 (FGFR3, Homo sapiens, UniProt P22607)
# FGFR3 G697C: Fibroblast growth factor receptor 3 (FGFR3, Homo sapiens, UniProt P22607, G697C)
SMILES,target,observed,mode,method,concentration,measurement,result
N#Cc1ccc(NC(=O)Nc2ccccc2)cc1,FGFR3,cell-free assay,,competition with immobilised ligand,25 µM,remaining binding,100%
CO[C@@H]1[C@H](N(C)C(=O)c2ccccc2)C[C@H]2O[C@]1(C)n1c3ccccc3c3c4c(c5c6ccccc6n2c5c31)C(=O)NC4,FGFR3,enzyme activity,inhibitor,,1 µM,inhibition,3%
CCCCC(=O)Nc1ccc(-c2ccc3ncn(CCC)c(=O)c3c2)cn1,FGFR3,binding,,competition with immobilised ligand,0.5 µM,remaining binding,96%
C1=C/COCc2cc(ccc2OCCN2CCCC2)Nc2nccc(n2)-c2cccc(c2)COC/1,FGFR3 G697C,binding,,,0.1 µM,remaining binding,100%
Cc1ccc(NC(=O)c2ccnc(C(F)(F)F)c2)cc1-c1cc(OCCO)nc(N2CCOCC2)c1,FGFR3,binding,,competition with immobilised ligand,1 µM,remaining binding,90%
COc1ccc2oc(-c3ccc4nc(N)oc4c3)c/c(=N\c3ccccc3NC(=O)CCN)c2c1,FGFR3,binding,,,1 µM,remaining binding,107%
C#Cc1cnc(Nc2ccnc(CO)c2)nc1Nc1ccccc1S(C)(=O)=NC#N (stereo not drawn),FGFR3,cell-free assay,,,1 µM,remaining signal,28%
C[C@H]1CC[C@H](n2c3cnccc3c3cnc(Nc4ccc5c(n4)CCN(C(=O)CO)C5)nc32)CC1,FGFR3,cell-free assay,,competition with immobilised ligand,1 µM,remaining binding,100%
C=CC(=O)N1CCC([C@@H]2CCNc3c(C(N)=O)c(-c4ccc(Oc5ccccc5)cc4)nn32)CC1,FGFR3 G697C,cell-free assay,,,1 µM,inhibition,14%
